From PubChem BioAssay
CTSL1 counter – Fasciola hepatica cathepsin L1 inhibitors, primary screen, counter-screen for PFM18AAP inhibitor project, biochemical, QFRET, fluorogenic peptide substrate; recombinant F. hepatica cathepsin L1, Z-Leu-Arg-MCA fluorescence; inhibition, % at 5.96 µM; actives 0.49% (n = 300,000); AID 1906, 2009;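 active = inhibition above the mean of all tested compounds plus 3 SD, set per screening campaign, cut at about 17% in these data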
SENP1 FRET inh – human SENP1 catalytic domain inhibitors, primary screen, biochemical, FRET, uHTS; Sentrin-specific protease 1 (Homo sapiens), Q9P0U3; recombinant SENP1 catalytic domain, CyPet-SUMO1-YPet FRET cleavage; inhibition, % at 10 µM; actives 0.21% (n = 360,000); AID 624204, 2012;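 active = inhibition at least 30% at 10 µM, raw YFP signal under a set limit, fluorescence ratio 0.5 to 1.5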
Target sequence (Q9P0U3 419-644 limits assumed): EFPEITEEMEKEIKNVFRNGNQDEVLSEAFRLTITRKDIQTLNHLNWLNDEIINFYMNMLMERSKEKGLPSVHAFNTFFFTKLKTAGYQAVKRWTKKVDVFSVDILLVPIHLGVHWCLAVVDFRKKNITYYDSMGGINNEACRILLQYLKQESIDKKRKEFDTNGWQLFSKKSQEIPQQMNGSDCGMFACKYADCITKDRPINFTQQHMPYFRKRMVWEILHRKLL
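Assay system: hSENP1 catalytic domain, recombinant. Amount: SENP1 enzyme, 20 pM final. Schedule: 50 min reaction, RT, dark. Technique: FRET, CFP and YFP emission. Control set: no-enzyme wells low, DMSO-plus-enzyme wells high control.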
FXN GAA850 act – FXN promoter activators, primary screen, cell-based, luciferase luminescence, HEK293 lucGAA850; HEK293 lucGAA850 FXN promoter luciferase reporter, 24 h; percent of 10 µM SAHA response; activation, % at 6 µM; actives 0.56% (n = 360,000); AID 540364, 2011;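 active = activation above the average of all compounds screened plus 3 SD, cutoff fixed separately per campaign, cut at about 7.5% in these data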
PfM18AAP inh – PfM18AAP inhibitors, malaria aminopeptidase, primary screen, biochemical, QFRET, recombinant enzyme | M18 aspartyl aminopeptidase (Plasmodium falciparum 3D7) | H-Glu-NHMec fluorogenic cleavage | inhibition, % at 7.35 µM | actives 1.2% (n = 290,000);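 active = inhibition above the campaign mean inhibition over all tested compounds plus 3 SD, cut at about 28% in these data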
HDAC3 inhib – HDAC3 deacetylase inhibitors, primary screen, biochemical, fluorescence, cell-free homogeneous | Histone deacetylase 3 (Homo sapiens), O15379 | recombinant HDAC3, fluorogenic peptide/trypsin coupled | inhibition, % at 8.3 µM | actives 0.15% (n = 320,000) | AID 2718, 2010; in the data active = inhibition above about 26%, passing the limit was not always enough
Target sequence (O15379 whole entry, looked up): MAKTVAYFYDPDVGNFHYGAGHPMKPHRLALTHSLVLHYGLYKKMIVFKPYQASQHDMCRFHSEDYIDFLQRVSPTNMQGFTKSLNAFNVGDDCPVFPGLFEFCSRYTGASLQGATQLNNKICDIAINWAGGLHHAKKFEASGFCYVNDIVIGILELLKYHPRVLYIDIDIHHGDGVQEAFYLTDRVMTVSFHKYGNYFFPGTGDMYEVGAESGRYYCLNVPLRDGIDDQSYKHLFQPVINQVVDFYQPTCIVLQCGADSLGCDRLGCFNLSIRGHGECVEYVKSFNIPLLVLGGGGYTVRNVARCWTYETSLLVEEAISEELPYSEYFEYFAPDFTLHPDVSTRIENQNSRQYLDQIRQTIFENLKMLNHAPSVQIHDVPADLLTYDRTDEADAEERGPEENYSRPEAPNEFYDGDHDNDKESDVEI
AHR act – AHR activators, primary screen, cell-based, luminescence, luciferase reporter, human; AHR-responsive luciferase reporter cells; activation, % at 5 µM; actives 2.5% (n = 320,000); in the data active = activation above about 47%
Of the large screens only hits and unclear results are named; the others gave an inactive call. The list is not random: actives were taken first. Their share in the collection is about 4.2%.

Cc1cc2cc3c(cc2nc1SCC(=O)Nc1nc(C)c(C)s1)OCO3	AHR act 91.8
O=C(Nc1cccc(OC(=O)c2ccc(Br)o2)c1)c1ccccc1	none
Cc1ccc(NC(=O)c2ccc(Cl)nc2)cc1	none
Cc1ccc(S(=O)(=O)CNC(=O)c2ccccc2)cc1	CTSL1 counter 36
Cc1ccc2c(c1)c(C)c(C)n2CC(O)Cn1nc(C)cc1C (stereo unspecified)	AHR act 61
O=C(/C=C/c1ccco1)NC(=S)Nc1ccc(C(=O)O)cc1	PfM18AAP inh 29.0
COC(=O)C1(C(=O)OC)C/C=C\CCN(S(=O)(=O)c2ccccc2[N+](=O)[O-])CC1	none (no result: CTSL1 counter, FXN GAA850 act, PfM18AAP inh, HDAC3 inhib, AHR act)
CC(Sc1nnc(-c2ccccc2)c(-c2ccccc2)n1)C(=O)NCC1CCCO1 (stereo unspecified)	none (no result: CTSL1 counter, PfM18AAP inh)
CCCCNc1c(-c2cc3ccccc3o2)nc2nc(C)cc(C)n12	none (no result: CTSL1 counter, FXN GAA850 act, PfM18AAP inh, HDAC3 inhib, AHR act)
CN(Cc1ccccc1)c1nc(-c2ccc([N+](=O)[O-])cc2)nc2ccccc12	none
O=C1N=c2ccccc2=C1c1[nH]c(=S)[nH]c1O	AHR act 61.4
O=C(NC1CC1)c1cccc(NC(=O)c2cc(S(=O)(=O)N3CCOCC3)ccc2Cl)c1	none (no result: CTSL1 counter, PfM18AAP inh, HDAC3 inhib, AHR act)
CCN(C[C@H]1N[C@@](C)(C(=O)OC)[C@H]2C(=O)N(C)C(=O)[C@@H]12)C(=O)COC	none (no result: CTSL1 counter, PfM18AAP inh, HDAC3 inhib)
Cc1cc(Cl)ccc1OCC(=O)n1cc(C(=O)c2cc(Cl)ccc2O)cn1	PfM18AAP inh 30 (no result: SENP1 FRET inh, FXN GAA850 act)
CSc1ncc(CN2CCc3c([nH]c4ccccc34)C2c2cccc(O)c2)cn1 (stereo unspecified)	none
O=C1CCCc2nc3c(cc21)C(O)Oc1ccccc1-3 (stereo unspecified)	none
CC1CCN(C(=O)c2ccc(CNc3c(N4CCCC4)c(=O)c3=O)cc2)CC1	CTSL1 counter 18
O=C(CCn1cccn1)N1CCCC(Nc2ccc(F)c(F)c2)C1 (stereo unspecified)	none (no result: CTSL1 counter, PfM18AAP inh, HDAC3 inhib, AHR act)
COC(=O)c1c(NC(=O)c2cccnc2)sc(C)c1C	AHR act 71
Cc1cc2n(n1)C(c1ccc(N(C)C)cc1)Nc1ccccc1-2 (stereo unspecified)	AHR act 82
CC(C(=O)OCC(=O)Nc1ccccc1OC(F)F)N1C(=O)C2CC=CCC2C1=O (stereo unspecified)	none (no result: CTSL1 counter, PfM18AAP inh, HDAC3 inhib, AHR act)
CS(=O)(=O)N(CC(=O)N1CCc2ccccc2C1)c1cccc(F)c1	none
CN(C)C(=O)N1CCc2ccc([N+](=O)[O-])cc21	none (no result: CTSL1 counter, PfM18AAP inh, HDAC3 inhib, AHR act)
CCOC(=O)C1C(=O)NC(c2ccccc2)=NC1c1cccc(Br)c1 (stereo unspecified)	CTSL1 counter 22
COc1cc(NC(=O)c2noc3c2CCCC3)c(OC)cc1Cl	AHR act 55
Cn1cccc1C1C(C#N)=C(N)OC2=C1C(=O)CCC2 (stereo unspecified)	PfM18AAP inh 28
CCOC(=O)[C@H]1[C@H]2COc3ccc(OC)cc3[C@H]2N2C(=O)CNC(=O)[C@@]12C	none (no result: CTSL1 counter, PfM18AAP inh)
CCC(=O)Nc1ccc(-c2nn3c(C)nnc3s2)cc1C	AHR act 53.6
COc1cc(OC)c(/C=N/NC(N)=S)cc1Br	CTSL1 counter 74.5
COC(=O)[C@@]12C[C@@H](CC(=O)N3CCCCC3)C(=O)N(Cc3ccco3)C1=CCC(C)(C)C2	none (no result: CTSL1 counter, FXN GAA850 act, PfM18AAP inh, HDAC3 inhib, AHR act)
COc1ccc(/C=C/c2ccc3cccc(O)c3n2)c(OC)c1OC	FXN GAA850 act 8.9
COc1ccccc1NC(=O)CCNS(=O)(=O)c1ccc2c(c1)CCN2C(C)=O	none
CCc1ccc(S(=O)(=O)Nc2ccc(-c3ccc4nncn4n3)cc2)s1	none (no result: PfM18AAP inh)
COC(=O)CSc1nc2ncc(Cl)cc2[nH]1	none
COc1cccc(CN2CCN(CC#Cc3ccccc3)CC2CCO)c1 (stereo unspecified)	none (no result: CTSL1 counter, AHR act)
S=c1[nH]nc(-c2ccco2)n1-c1ccc(Cl)cc1	PfM18AAP inh 30
Cc1ccc(C23CC4CC(CC(NC(=O)NN)(C4)C2)C3)cc1	CTSL1 counter 28.5
O=S(=O)(c1ccc(NC(=S)NN=C(Cc2ccccc2)Cc2ccccc2)cc1)N1CCOCC1	PfM18AAP inh 29
C=CCN([C@H](C(=O)OC)C(C)C)S(=O)(=O)CCNCc1ccccc1	none (no result: CTSL1 counter, PfM18AAP inh, HDAC3 inhib, AHR act)
CC(C)(C)C#CCn1c(/C=[N+](\[O-])C2CCCCC2)nc2ccccc21	none
COc1cccc(CN(C)C(=O)c2ccc(Oc3ccccc3)cc2)c1OC	none
CC1(C)Cc2nc3sc(C(=O)NCCO)c(N)c3cc2CO1	PfM18AAP inh 31
COc1ccccc1/C=C(/CC(=O)NCc1ccc2c(c1)OCO2)c1nc2ccccc2s1	HDAC3 inhib inconclusive, AHR act 81
Cc1cc(C)cc(N=C2NC(=O)/C(=C/c3cccs3)S2)c1	AHR act 56
Cc1ccc(NC(=O)c2cc3cccc([N+](=O)[O-])c3[nH]2)cc1	AHR act 71
Cc1nn(C)cc1-c1n[nH]c(=S)n1-c1ccc(Cl)cc1	PfM18AAP inh 30
Cc1nn(-c2ccccc2)c(C)c1/C=N/n1c(-c2ccccc2Br)n[nH]c1=S	AHR act 51
CCOc1ccc(NC(=O)N2CCc3ccccc3C2)cc1	AHR act 67
COc1cccc(-c2nc(CS(=O)(=O)CC(=O)NCCCN3CC(C)CC(C)C3)c(C)o2)c1 (stereo unspecified)	CTSL1 counter 19
CCC(=O)Nc1c(-c2ccc3ccccc3c2)nc2ccccn12	AHR act 50
Nc1ccc2c3c(cccc13)CC2	AHR act 54.5
O=C(COC(=O)c1ncc(Cl)c(Cl)c1Cl)Nc1ccc(Cl)cn1	AHR act 66 (no result: PfM18AAP inh)
Cc1ccc2c(c1)c(C)c(C)n2CC(O)Cn1nnc2ccccc21 (stereo unspecified)	none
N#CC1=C(N)NC(=S)C(C(N)=O)C1c1ccc(Cl)cc1Cl (stereo unspecified)	PfM18AAP inh 30
COc1ccc(N/C(N)=N/c2nc(C)cc(C)n2)c(OC)c1	AHR act 63
Cc1ccc(C2=N/C(=C\c3cccnc3)C(=O)O2)cc1	none
Cc1ccc(F)cc1NCC(=O)Nc1ccc(Br)cc1	AHR act 72
O=C(NNc1ccc([N+](=O)[O-])cc1)C1C2CCCCC21 (stereo unspecified)	PfM18AAP inh 59
Cn1c(=O)c2sccc2n2c(CCCC(=O)N3CCCCC3)nnc12	none
O=C(Oc1ccc(=O)n(-c2ccccc2)n1)c1cccc(Cl)c1	HDAC3 inhib 44.0
CCCCCN1C=CC(=C2C(=O)c3ccccc3C2=O)C=C1	none
CCOc1ccc(C(=O)CCC(=O)N2CCN(c3ncccn3)CC2)cc1	none (no result: HDAC3 inhib)
C=C(C)C(O)COc1c2occc2c(OC)c2ccc(=O)oc12 (stereo unspecified)	AHR act 55 (no result: CTSL1 counter, PfM18AAP inh, HDAC3 inhib)
O=C(NCC(c1ccco1)N1CCN(c2ccccc2F)CC1)c1ccco1 (stereo unspecified)	none (no result: PfM18AAP inh)
CCCNC(=O)c1cc2c3ccccc3n(C)c2s1	AHR act 52
